From ChEMBL document CHEMBL4219181, “Site-specific effect of polar functional group-modification in lipids of TLR2 ligands for modulating the ligand immunostimulatory activity” (Bioorg Med Chem Lett, 2018)
Calls of active or inactive are those of the source. The calls are words filed in the database; no cut-off is given here. Where a SMILES comes first, the peptide text is derived from it. The star is where a group is joined. Propyl(2R-PamO,3-PamO) = CCCCCCCCCCCCCCCC(=O)OC[C@H](C*)OC(=O)CCCCCCCCCCCCCCC; X1 = CCCCCCCCCCCCCCCC(=O)OC[C@H](C*)OC(=O)CCCCCNC(=O)CCCCCCCC; X2 = CCCCCCCCCCCCCCCC(=O)OC[C@H](C*)OC(=O)CCNC(=O)CCCCCCCCCCC; X3 = CCCCCCCCCCCCCCCC(=O)OC[C@H](C*)OC(=O)CCCNC(=O)CCCCCCCCCC; X4 = CCCCCCCCCCCCCCCC(=O)OC[C@H](C*)OC(=O)CCCCCCNC(=O)CCCCCCC; X5 = CCCCCCCCCCCCCCCC(=O)OC[C@H](C*)OC(=O)CCCCNC(=O)CCCCCCCCC; X6 = CCCCCCCCCCCCCCCC(=O)O[C@H](COC(=O)CCCCCCCCCCNC(=O)CCC)C*; X7 = CCCCCCCCCCCCCCCC(=O)O[C@H](COC(=O)CCCCCCCCNC(=O)CCCCC)C*; X8 = CCCCCCCCCCCCCCCC(=O)O[C@H](COC(=O)CCCCCCCCCCCNC(=O)CC)C*; X9 = CCCCCCCCCCCCCCCC(=O)O[C@H](COC(=O)CCCCCCCCCNC(=O)CCCC)C*

Key:
Toll-like receptor 2 [1] = target: Toll-like receptor 2 (Homo sapiens, UniProt O60603); assay: Inhibition of biotin labelled Pam2CSK4 binding to His tagged human TLR2 after 45 mins by AlphaScreen assay
Summary of the method: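 Competitive binding was measured by AlphaScreen using His-tagged human TLR2 protein and biotinylated Pam2CSK4 as the tracer ligand. Competing ligands displace Pam2CSK4-biotin and lower the luminescent proximity signal.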

THP-1 [2] = assay: Immunostimulatory activity in human THP1 cells assessed as increase in TNF-alpha production at 1 to 100 nM after 24 hrs by ELISA; assay type: functional, cell-based
RAW264.7 [3] = assay: Immunostimulatory activity in mouse RAW264.7 cells assessed as increase in TNF-alpha production at 1 to 100 nM after 24 hrs by ELISA; assay type: functional, cell-based
Toll-like receptor 2 [4] = target: Toll-like receptor 2 (Mus musculus, UniProt Q9QUN7); assay: Inhibition of biotin labelled Pam2CSK4 binding to mouse TLR2 Fc chimera protein after 45 mins by AlphaScreen assay
RAW264.7 [5] = assay: Immunostimulatory activity in mouse RAW264.7 cells assessed as increase in IL-6 production at 1 to 100 nM after 24 hrs by ELISA; assay type: functional, cell-based
Summary of the method: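 Murine RAW264.7 macrophages were incubated with various ligand concentrations, and secreted IL-6 was quantified by ELISA. Values are mean ± standard error of triplicates, with results reproduced in two or three independent experiments.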

THP-1 [6] = assay: Immunostimulatory activity in human THP1 cells assessed as increase in IL-6 production at 1 to 100 nM after 24 hrs by ELISA; assay type: functional, cell-based
Summary of the method: (§1)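 PMA-differentiated THP-1 human monocytic cells were incubated with a range of ligand concentrations. Secreted IL-6 was measured by ELISA. Data are mean ± standard error of triplicate values, and similar results were obtained in two or three independent experiments.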

THP-1 [7] = assay: Immunostimulatory activity in human THP1 cells assessed as increase in IL-6 production after 24 hrs by ELISA; assay type: functional, cell-based; summary of the method: as §1
THP-1 [8] = assay: Immunostimulatory activity in human THP1 cells assessed as increase in TNF-alpha production after 24 hrs by ELISA; assay type: functional, cell-based

Sequence of Toll-like receptor 2 (Homo sapiens, UniProt O60603) (O60603 whole entry): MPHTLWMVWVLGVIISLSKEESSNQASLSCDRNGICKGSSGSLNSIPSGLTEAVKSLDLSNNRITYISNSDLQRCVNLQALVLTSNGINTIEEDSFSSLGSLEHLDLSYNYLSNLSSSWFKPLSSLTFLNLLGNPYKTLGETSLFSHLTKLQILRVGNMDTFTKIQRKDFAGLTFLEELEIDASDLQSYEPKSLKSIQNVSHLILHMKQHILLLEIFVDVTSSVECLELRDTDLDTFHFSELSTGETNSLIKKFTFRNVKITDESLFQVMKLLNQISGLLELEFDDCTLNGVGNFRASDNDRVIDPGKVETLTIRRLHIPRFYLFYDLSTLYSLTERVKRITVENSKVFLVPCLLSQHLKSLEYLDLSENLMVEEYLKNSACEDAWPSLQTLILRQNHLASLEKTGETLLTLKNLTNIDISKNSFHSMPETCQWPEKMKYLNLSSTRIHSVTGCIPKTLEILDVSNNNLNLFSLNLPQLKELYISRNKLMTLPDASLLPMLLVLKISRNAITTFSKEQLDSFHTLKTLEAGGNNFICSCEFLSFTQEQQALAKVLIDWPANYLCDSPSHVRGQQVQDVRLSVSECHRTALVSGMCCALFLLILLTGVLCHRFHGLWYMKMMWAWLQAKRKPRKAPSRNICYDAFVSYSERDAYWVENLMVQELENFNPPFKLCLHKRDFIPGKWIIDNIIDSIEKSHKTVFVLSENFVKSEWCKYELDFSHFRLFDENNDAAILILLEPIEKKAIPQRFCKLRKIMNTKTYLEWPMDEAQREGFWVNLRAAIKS
Sequence of Toll-like receptor 2 (Mus musculus, UniProt Q9QUN7) (Q9QUN7 whole entry): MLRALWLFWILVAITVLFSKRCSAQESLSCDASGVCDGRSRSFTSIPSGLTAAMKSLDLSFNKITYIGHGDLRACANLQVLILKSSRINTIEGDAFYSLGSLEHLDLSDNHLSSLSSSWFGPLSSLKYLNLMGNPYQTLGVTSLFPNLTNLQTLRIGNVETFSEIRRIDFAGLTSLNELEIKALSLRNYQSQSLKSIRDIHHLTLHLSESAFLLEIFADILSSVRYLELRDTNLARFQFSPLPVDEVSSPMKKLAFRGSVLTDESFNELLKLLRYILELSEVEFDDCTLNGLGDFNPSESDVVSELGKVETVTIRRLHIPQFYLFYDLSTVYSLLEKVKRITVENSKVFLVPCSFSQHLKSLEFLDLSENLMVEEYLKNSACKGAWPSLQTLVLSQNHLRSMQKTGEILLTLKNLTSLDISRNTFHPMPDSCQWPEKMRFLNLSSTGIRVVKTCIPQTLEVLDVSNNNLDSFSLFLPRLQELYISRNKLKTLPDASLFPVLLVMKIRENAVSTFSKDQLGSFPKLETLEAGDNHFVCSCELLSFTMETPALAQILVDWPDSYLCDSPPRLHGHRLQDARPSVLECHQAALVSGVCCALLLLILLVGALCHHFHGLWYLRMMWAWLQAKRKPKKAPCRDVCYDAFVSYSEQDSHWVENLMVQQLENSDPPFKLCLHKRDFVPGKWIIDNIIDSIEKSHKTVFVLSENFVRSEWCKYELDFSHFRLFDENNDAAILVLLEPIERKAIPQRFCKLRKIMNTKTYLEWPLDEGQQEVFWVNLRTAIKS

IC50 (Toll-like receptor 2 [1]) | IC50 (Toll-like receptor 2 [4]) | SMILES | Activity (THP-1 [2]) | Activity (RAW264.7 [3]) | Activity (RAW264.7 [5]) | Activity (THP-1 [6]) | Activity (THP-1 [7]) | Activity (THP-1 [8])
0.426 to 0.55 µM | 0.349 µM | CCCCCCCCCCCCCCCC(=O)OC[C@H](CSC[C@H](N)C(=O)N[C@@H](CO)C(=O)N[C@@H](CCCCN)C(=O)N[C@@H](CCCCN)C(=O)N[C@@H](CCCCN)C(=O)N[C@@H](CCCCN)C(=O)O)OC(=O)CCCCCCCCCCCCCCC (H-C(Propyl(2R-PamO,3-PamO))SKKKK-OH) | inactive | inactive | – | – | – | –
4.75 µM | 4.75 µM | CCCCCCCCCCCCCCCC(=O)OC[C@H](CSC[C@H](N)C(=O)N[C@@H](CO)C(=O)N[C@@H](CCCCN)C(=O)N[C@@H](CCCCN)C(=O)N[C@@H](CCCCN)C(=O)N[C@@H](CCCCN)C(=O)O)OC(=O)CCCCCNC(=O)CCCCCCCC (H-C(X1)SKKKK-OH) | Active | Active | Active | Active | – | –
1.68 µM | 1.04 µM | CCCCCCCCCCCCCCCC(=O)OC[C@H](CSC[C@H](N)C(=O)N[C@@H](CO)C(=O)N[C@@H](CCCCN)C(=O)N[C@@H](CCCCN)C(=O)N[C@@H](CCCCN)C(=O)N[C@@H](CCCCN)C(=O)O)OC(=O)CCNC(=O)CCCCCCCCCCC (H-C(X2)SKKKK-OH) | Active | Active | Active | Active | – | –
1.96 µM | 1.38 µM | CCCCCCCCCCCCCCCC(=O)OC[C@H](CSC[C@H](N)C(=O)N[C@@H](CO)C(=O)N[C@@H](CCCCN)C(=O)N[C@@H](CCCCN)C(=O)N[C@@H](CCCCN)C(=O)N[C@@H](CCCCN)C(=O)O)OC(=O)CCCNC(=O)CCCCCCCCCC (H-C(X3)SKKKK-OH) | Active | Active | Active | Active | – | –
3.37 µM | 5.69 µM | CCCCCCCCCCCCCCCC(=O)OC[C@H](CSC[C@H](N)C(=O)N[C@@H](CO)C(=O)N[C@@H](CCCCN)C(=O)N[C@@H](CCCCN)C(=O)N[C@@H](CCCCN)C(=O)N[C@@H](CCCCN)C(=O)O)OC(=O)CCCCCCNC(=O)CCCCCCC (H-C(X4)SKKKK-OH) | Active | Active | Active | Active | – | –
4.65 µM | 5.61 µM | CCCCCCCCCCCCCCCC(=O)OC[C@H](CSC[C@H](N)C(=O)N[C@@H](CO)C(=O)N[C@@H](CCCCN)C(=O)N[C@@H](CCCCN)C(=O)N[C@@H](CCCCN)C(=O)N[C@@H](CCCCN)C(=O)O)OC(=O)CCCCNC(=O)CCCCCCCCC (H-C(X5)SKKKK-OH) | Active | Active | Active | Active | – | –
4.36 µM | – | CCCCCCCCCCCCCCCC(=O)O[C@H](COC(=O)CCCCCCCCCCNC(=O)CCC)CSC[C@H](N)C(=O)N[C@@H](CO)C(=O)N[C@@H](CCCCN)C(=O)N[C@@H](CCCCN)C(=O)N[C@@H](CCCCN)C(=O)N[C@@H](CCCCN)C(=O)O (H-C(X6)SKKKK-OH) | – | – | – | – | Dose-dependent effect | Dose-dependent effect
7.52 µM | – | CCCCCCCCCCCCCCCC(=O)O[C@H](COC(=O)CCCCCCCCNC(=O)CCCCC)CSC[C@H](N)C(=O)N[C@@H](CO)C(=O)N[C@@H](CCCCN)C(=O)N[C@@H](CCCCN)C(=O)N[C@@H](CCCCN)C(=O)N[C@@H](CCCCN)C(=O)O (H-C(X7)SKKKK-OH) | – | – | – | – | Dose-dependent effect | Dose-dependent effect
3.94 µM | – | CCCCCCCCCCCCCCCC(=O)O[C@H](COC(=O)CCCCCCCCCCCNC(=O)CC)CSC[C@H](N)C(=O)N[C@@H](CO)C(=O)N[C@@H](CCCCN)C(=O)N[C@@H](CCCCN)C(=O)N[C@@H](CCCCN)C(=O)N[C@@H](CCCCN)C(=O)O (H-C(X8)SKKKK-OH) | – | – | – | – | Dose-dependent effect | Dose-dependent effect
6.43 µM | – | CCCCCCCCCCCCCCCC(=O)O[C@H](COC(=O)CCCCCCCCCNC(=O)CCCC)CSC[C@H](N)C(=O)N[C@@H](CO)C(=O)N[C@@H](CCCCN)C(=O)N[C@@H](CCCCN)C(=O)N[C@@H](CCCCN)C(=O)N[C@@H](CCCCN)C(=O)O (H-C(X9)SKKKK-OH) | – | – | – | – | Dose-dependent effect | Dose-dependent effect
